Source: PubChem
Hits are enriched below; roughly 4.1% of the tested compounds scored in any of these assays.
MEKK3 PB1 HTS – modulators (inhibitors or enhancers) of MEK5 binding to human MEKK3 PB1 domain | binding response (% of control), % at 10 µM | Q99759 | hit rate 1.4% among 290,000 | AID 1529 | bead-based flow cytometry, Alexa488-MEK5 binding to MEKK3; actives lie on both sides; 0 = blocked by unlabeled MEK5, 100 = vehicle;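 active = binding response more than 3 SD above or below the average of its plate-row segment, actives on both sides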;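 note: Alexa488 bead fluorescence after subtracting the streptavidin-only scavenger bead signal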
Target sequence (Q99759 whole entry, looked up, the tested form may be a part): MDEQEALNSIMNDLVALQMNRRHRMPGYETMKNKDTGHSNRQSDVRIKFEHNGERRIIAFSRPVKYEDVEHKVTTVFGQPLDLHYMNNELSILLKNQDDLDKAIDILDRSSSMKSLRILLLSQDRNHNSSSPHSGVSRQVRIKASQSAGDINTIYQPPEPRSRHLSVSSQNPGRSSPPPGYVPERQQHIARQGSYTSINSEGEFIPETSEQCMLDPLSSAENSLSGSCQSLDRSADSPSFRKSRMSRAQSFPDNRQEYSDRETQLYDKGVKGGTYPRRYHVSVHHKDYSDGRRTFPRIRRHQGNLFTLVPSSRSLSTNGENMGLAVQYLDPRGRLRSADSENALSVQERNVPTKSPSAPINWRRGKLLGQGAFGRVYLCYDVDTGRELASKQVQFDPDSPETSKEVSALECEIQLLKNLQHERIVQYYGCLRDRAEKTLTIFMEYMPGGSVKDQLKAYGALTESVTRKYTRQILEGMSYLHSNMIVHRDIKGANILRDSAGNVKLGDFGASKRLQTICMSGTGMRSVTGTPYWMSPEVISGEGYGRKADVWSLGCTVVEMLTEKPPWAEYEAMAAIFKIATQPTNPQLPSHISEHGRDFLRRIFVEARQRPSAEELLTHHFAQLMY
NS3 helicase inh – inhibitors of Hepatitis C virus NS3 helicase | hit rate 0.56% among 290,000 | NS3 helicase DNA unwinding, Cy5 molecular beacon fluorescence | inhibition, % at 10.9 µM;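 active = inhibition above the mean of all tested compounds plus 3 SD, set per campaign, cut at about 35% in these data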;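 note: 0% = DMSO wells and 100% = thioflavine S control wells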
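Test system: hepatitis C virus NS3 helicase domain fragment enzyme. Also added: annealed dual-labelled DNA beacon duplex, ATP-started. Timing: 60 min unwinding reaction at 25 °C after ATP addition. Technique: Cy5 fluorescence. Measure: % inhibition of unwinding.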
DNA FID counter-1 – displaces DNA intercalator in HCV helicase counter-screen | AID 1845 | hit rate 0.17% among 290,000 | DNA fluorescent intercalator displacement, fluorescence | inhibition, % at 7.9 µM;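 note: 0% = vehicle and 100% = reference compound; higher means more ethidium bromide displaced from hairpin DNA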
T cruzi inh – blocks replication of Trypanosoma cruzi. T. cruzi beta-gal in NIH3T3, luminescence, 90 h. inhibition, % (test concentration not listed). hit rate 1.4% among 300,000;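 active = mean inhibition across valid replicates above about 55%, limit read from the data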;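 note: signal also drops with host cell toxicity which is not excluded here; 0% = plate median of DMSO wells and 100% = zero luminescence signal; higher percent means less beta-gal luminescence so fewer parasites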
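Material: NIH/3T3 host cells with β-galactosidase reporter T. cruzi; Input: 5,000 host fibroblasts per well; Medium: DMEM, 2% fetal bovine serum; Compound: 50 nL DMSO compound solution per well; Schedule: 3 h host attachment, then at least 90 h co-culture; Detection: luminescent β-galactosidase signal after 60 min lysis.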
MEKK2mut PB1 HTS – signal of MEK5 binding to mutant human MEKK2 PB1 domain; AID 1530; bead flow cytometry, Alexa488-MEK5 binding to MEKK2 mutant; hit rate 0.35% among 290,000; percent response, % at 10 µM; in the data active = percent response above about 24%, passing the limit was not always enough
MEKK2 WT-MEK5 – raises or lowers MEK5 binding to wildtype human MEKK2 PB1 domain. bead flow cytometry, Alexa488-MEK5 binding to MEKK2 WT; actives lie on both sides. binding response (% of control), % at 10 µM. hit rate 1.1% among 290,000. AID 1531; in the data active = binding response below about 67% or above about 130%
NS3 helicase cf – confirmation of Hepatitis C virus NS3 helicase inhibitors. shares compounds with NS3 helicase inh. NS3 helicase DNA unwinding, Cy5 molecular beacon fluorescence. inhibition, % at 10.9 µM. hit rate 31% among 1,600;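 active = inhibition above the mean of all tested compounds plus 3 SD, cutoff set per campaign, cut at about 36% in these data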
DNA FID counter-2 – displaces DNA intercalator in HCV helicase counter-screen; shares compounds with NS3 helicase inh; DNA fluorescent intercalator displacement, fluorescence; inhibition, % at 7.9 µM; hit rate 4% among 1,600;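 note: 0% = vehicle and 100% = reference compound; higher means more displacement of ethidium bromide from the DNA hairpin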
DNA FID DR – displaces fluorescent intercalator from DNA, HCV helicase counter-screen. shares compounds with NS3 helicase inh. fluorescent intercalator displacement from DNA, fluorescence. IC50, µM. 120 tested, under 10 active; call rule not given here
Starred values were filed as active, the others as inactive; nt = no result given. Cut-off read from the data, not from the text of the source, unless noted: active = inhibition above about 37%; inactive = the rest.

SMILES | MEKK3 PB1 HTS | NS3 helicase inh | DNA FID counter-1 | T cruzi inh | MEKK2mut PB1 HTS | MEKK2 WT-MEK5 | NS3 helicase cf | DNA FID counter-2 | others
CCC(=NCc1ccco1)c1c(O)n(-c2ccccc2C)c(=O)[nH]c1=O | 103.0 | 0.8 | -6.8 | 10.5 | 2.0 | 103.0 | nt | nt
Cc1ccc(-n2c(C)cc(/C=C3/C(=O)NC(=O)N(Cc4ccco4)C3=O)c2C)cc1 | 113.0 | 63.3* | -28.7 | 2.2 | 39.0 | 113.0 | 8.2 | -20.2
O=C1NC(=S)NC(=O)C1=Cc1ccc(OCC(=O)N2CCCC2)cc1 | 100.0 | 6.5 | -1.1 | -28.6 | 1.0 | 98.0 | nt | nt
CCOc1ccc(N2C(=O)/C(=C/c3ccc(C)o3)C(=O)NC2=S)cc1 | 86.0 | 48.6* | -12.1 | 4.0 | -5.0 | 87.0 | 69.6* | -1.5
O=C1NC(=O)C(=Cc2ccc(-c3ccc(S(=O)(=O)N4CCOCC4)cc3)o2)C(=O)N1 | 105.0 | 41.9* | 9.8 | -3.5 | -3.0 | 105.0 | -5.4 | 0.6
CN1C(=O)/C(=C\c2ccc(N3CCCCCC3)cc2)C(=O)NC1=S | 96.0 | -1.9 | -4.8 | -5.3 | -12.0 | 94.0 | nt | nt
CN1CCN(c2ccc(/C=C3\C(=O)NC(=S)N(c4cccc(Br)c4)C3=O)o2)CC1 | 85.0 | 18.4 | -5.7 | -0.8 | -6.0 | 85.0 | nt | nt
CN(C)C1C(=O)C(C(N)=O)=C(O)C2(O)C(=O)C3=C(O)c4c(O)cccc4C(C)(O)C3C(O)C12 (centres undefined) | 102.0 | 95.7* | -1.0 | -4.6 | 6.0 | 109.0 | 10.2 | 18.6
O=C1C2CCN(CC2)C12CC2c1ccc(C(F)(F)F)cc1 (centres undefined) | 98.0 | 38.6* | -0.2 | 5.0 | -1.0 | 99.0 | -7.9 | 19.6
O=C1NC(=O)N(Cc2ccccc2)C(=O)/C1=C\C=C\c1ccco1 | 103.0 | 41.9* | -13.0 | -17.7 | 6.0 | 98.0 | 22.8 | 11.7
C=CCn1c(O)c(C(CC)=Nc2cccc(C(F)(F)F)c2)c(=O)[nH]c1=O | 99.0 | -1.8 | 2.6 | -6.9 | 1.0 | 99.0 | nt | nt
COc1ccc(C(=O)NC(=S)N2C[C@H]3C[C@H](C2)c2cccc(=O)n2C3)cc1 | 96.0 | -8.1 | -8.1 | -8.5 | -2.0 | 97.0 | nt | nt
Cc1nc2ccccc2c(=O)n1-c1cc(F)ccc1F | 99.0 | -0.6 | -0.5 | -9.1 | -1.0 | 92.0 | nt | nt
Cc1ccc(/C=C2\C(=O)NC(=S)N(c3cccc(F)c3)C2=O)o1 | 103.0 | 37.4* | -20.0 | -14.3 | 1.0 | 95.0 | 64.9* | 5.1
Cc1ccc(N2C(=O)NC(=O)/C(=C/c3ccc(-c4ccc(C(=O)O)c(Cl)c4)o3)C2=O)cc1 | 107.0 | 39.3* | -32.2 | -4.9 | -11.0 | 90.0 | 36.5* | 9.5
CC1Oc2cc3c(-c4c(O)cc(O)c5c(O)c6c(cc45)OC(C)C(C)C6=O)c(O)cc(O)c3c(O)c2C(=O)C1C (centres undefined) | 101.0 | 50.3* | 9.4 | -47.7 | 0.0 | 92.0 | 96.2* | 64.0*
CCCC12CN3CC(CCC)(CN(C1)C3c1ccccn1)C2=O (centres undefined) | 100.0 | 6.2 | -9.9 | -13.1 | 1.0 | 103.0 | nt | nt
CCN(CC)c1ccc(N=Cc2c(O)n(Cc3ccco3)c(=O)[nH]c2=O)cc1 | 97.0 | 37.3* | -8.4 | nt | -5.0 | 92.0 | 3.7 | -2.3
Cc1cccc(N2C(=O)NC(=O)/C(=C\C=C\c3ccco3)C2=O)c1 | 99.0 | 27.1 | -23.0 | -31.7 | -3.0 | 94.0 | nt | nt
O=P(CCl)(Nc1ccccc1)C(Cl)(Cl)Cl (centres undefined) | 87.0 | -7.5 | 1.6 | -7.0 | -4.0 | 90.0 | nt | nt
CCCCN1C(=O)/C(=C/c2ccc(N3CCCCCC3)cc2)C(=O)NC1=S | 100.0 | 38.7* | -6.2 | -8.9 | 2.0 | 102.0 | 29.5 | 0.2
C=CCN1C(=O)NC(=O)/C(=C/c2c(CCN(C)C(=O)c3ccccc3)cc3c(c2OC)OCO3)C1=O | 96.0 | 54.3* | -12.0 | -1.2 | -3.0 | 93.0 | -31.9 | -17.1
O=C1NC(=O)N(Cc2ccco2)C(=O)/C1=C/C=C/c1ccco1 | 95.0 | 32.8 | -21.9 | -12.2 | -16.0 | 87.0 | nt | nt
CCn1cc(CN2CCCC(C(=O)c3sccc3C)C2)cn1 (centres undefined) | 96.0 | -5.5 | -0.3 | 46.1 | 3.0 | 96.0 | nt | nt
O=C1NC(=O)N(c2ccccc2)C(=O)/C1=C/C=C/c1ccco1 | 94.0 | 44.9* | -16.9 | -17.5 | -2.0 | 91.0 | -5.3 | 14.4
SMILES | MEKK3 PB1 HTS | NS3 helicase inh | DNA FID counter-1 | T cruzi inh | MEKK2mut PB1 HTS | MEKK2 WT-MEK5 | NS3 helicase cf | DNA FID counter-2 | others
NC(=O)c1c(NC(=O)c2ccc(S(=O)(=O)N(CCCl)CCCl)cc2)sc2c1CCCCC2 | 101.0 | 2.1 | -0.7 | nt | -1.0 | 102.0 | nt | nt
CCc1ccc(N2C(=O)NC(=O)/C(=C\c3cc(C)n(-c4cc(C(=O)O)cc(C(=O)O)c4)c3C)C2=O)cc1 | 102.0 | 40.2* | -16.8 | -7.8 | -1.0 | 102.0 | -4.9 | 4.9
COc1ccc(CC(=O)Nc2ccc3c(C(F)(F)F)cc(=O)oc3c2)cc1OC | 94.0 | 59.0* | -8.8 | -14.2 | -1.0 | 96.0 | -13.2 | -21.5
N#Cc1ccc(NC(=O)CN2CCCCCC2)cc1Cl | 100.0 | -16.5 | 0.2 | -3.9 | 3.0 | 105.0 | nt | nt
CNP(=O)(Oc1ccccc1)OC12CC3CC(CC(C3)C1)C2 (centres undefined) | 99.0 | -10.2 | -25.5 | -2.4 | -1.0 | 100.0 | nt | nt
NC(=O)c1ccc(N=Cc2c(O)n(Cc3ccco3)c(=O)[nH]c2=O)cc1 | 117.0 | 9.7 | -21.1 | 1.4 | 3.0 | 111.0 | nt | nt
Cc1ccc(N2C(=O)NC(=O)/C(=C\C=C\c3ccco3)C2=O)cc1 | 96.0 | 41.9* | -17.5 | -23.2 | -13.0 | 96.0 | 38.5* | 19.6
CC(C)c1ccccc1OCC(=O)N1CCCN(C)CC1 | 100.0 | 10.4 | 4.1 | 5.5 | 6.0 | 104.0 | nt | nt
Cc1ccc(N2C(=O)NC(=O)/C(=C\C=C\c3ccco3)C2=O)cc1C | 104.0 | 38.1* | -17.1 | -8.2 | -1.0 | 99.0 | 62.4* | 14.8 | DNA FID DR=>79.4
COc1ccc(N2C(=O)/C(=C/c3ccc(C)o3)C(=O)NC2=S)cc1 | 97.0 | -1.6 | -18.2 | -5.6 | -3.0 | 91.0 | nt | nt
Cc1ccccc1-n1c(C)cc(/C=C2/C(=O)NC(=O)N(Cc3ccco3)C2=O)c1C | 100.0 | 39.8* | -26.3 | -1.0 | 7.0 | 106.0 | 3.8 | -14.6
Cc1ccc2cc(C=C(C#N)C#N)c(Cl)nc2c1 | 98.0 | -1.7 | -1.3 | -3.0 | -1.0 | 96.0 | nt | nt
O=C1NC(=O)C(=Cc2ccc(-c3ccc(Cl)cc3)o2)C(=O)N1 | 100.0 | -0.6 | -3.4 | -14.3 | -6.0 | 96.0 | nt | nt
